The values below come from ChEMBL document CHEMBL1158986, “New antimicrobial filicinic acid derivatives from Hypericum drummondii” (1991).

Molecules are shown by their SMILES. In brackets after ≈: the same amount, converted by molar mass.

Type in all cases: functional
One experiment relates to Staphylococcus aureus. Briefly: Antimicrobial activity against Staphylococcus aureus after 24 hrs by twofold serial broth dilution technique. In short, it runs like this:
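S. aureus (ATCC 6538) cultured in eugon broth. Twofold serial broth dilution covering 0.20–100 μg/ml. Incubation at 37° for 24 h. MIC is the lowest concentration with no growth. Streptomycin sulfate served as standard control.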

The next experiment has as its system Bacillus subtilis. As to the kind of experiment: Antimicrobial activity against Bacillus subtilis after 24 hrs by twofold serial broth dilution technique. The essentials:
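B. subtilis (ATCC 6633) cultured in eugon broth. MIC by twofold serial broth dilution, compounds tested over 0.20–100 μg/ml. Tubes incubated at 30°, read after 24 h. MIC taken as the lowest concentration inhibiting growth. Streptomycin sulfate as standard control.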

The subject of experiment [1] is Mycolicibacterium smegmatis. Briefly: Antimicrobial activity against Mycobacterium smegmatis after 48 hrs by twofold serial broth dilution technique. In short, it runs like this: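 Mycobacterium smegmatis (ATCC 607) grown in eugon broth. Twofold serial broth dilution from 0.20 to 100 μg/ml, tubes kept at 37°, MIC read after 48 h as the lowest concentration preventing growth. Streptomycin sulfate included as standard control.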

As for `CC(=O)C1=C(O)C(C)(CC=C(C)C)C(O)=C(Cc2c(O)c(CC=C(C)C)c(O)c(C(C)=O)c2O)C1=O` (stereo not given) [DRUMMONDIN F], the MIC (usually the least concentration at which growth counts as inhibited) in the experiment on Staphylococcus aureus came to 0.78 µg/mL (≈ 1.56 µM); against Bacillus subtilis it was 0.78 µg/mL (≈ 1.56 µM); in experiment [1] it was 1.56 µg/mL (≈ 3.13 µM).

Consider `CN[C@@H]1[C@H](O[C@H]2[C@H](O[C@H]3[C@H](O)[C@@H](O)[C@H](N=C(N)N)[C@@H](O)[C@@H]3N=C(N)N)O[C@@H](C)[C@]2(O)C=O)O[C@@H](CO)[C@H](O)[C@H]1O` [STREPTOMYCIN], for which the figures for the MIC (against Staphylococcus aureus; against Bacillus subtilis; in experiment [1]) were 12.5 µg/mL (≈ 21.5 µM), 0.78 µg/mL (≈ 1.34 µM) and 1.56 µg/mL (≈ 2.68 µM), respectively.

As to `CC(=O)C1=C(O)C(C)(CC=C(C)C)C(O)=C(Cc2c(OCC=C(C)C)cc(O)c(C(C)=O)c2O)C1=O` (stereo not given) [DRUMMONDIN E], the figures for the MIC (against Staphylococcus aureus; against Bacillus subtilis; in experiment [1]) were 0.39 µg/mL (≈ 0.782 µM), 0.2 µg/mL (≈ 0.401 µM) and 3.12 µg/mL (≈ 6.26 µM), respectively.

For the molecule `CC(=O)C1=C(O)C(C)(CC=C(C)C)C(O)=C(Cc2c(O)c3c(c(C(C)=O)c2O)OC(C)(C)C=C3)C1=O` (stereo not given) [DRUMMONDIN D], the results for the MIC (against Staphylococcus aureus; with Bacillus subtilis; in experiment [1]) were 0.78 µg/mL (≈ 1.57 µM), 0.39 µg/mL (≈ 0.785 µM) and 1.56 µg/mL (≈ 3.14 µM), respectively.

For `CC(=O)C1=C(O)C(C)(CC=C(C)C)C(O)=C(Cc2c(O)c(C(C)=O)c(O)c3c2OC(C)(C)C=C3)C1=O` (stereo not given) [ISODRUMMONDIN D], the MIC was 0.78 µg/mL (≈ 1.57 µM) against Staphylococcus aureus, 0.2 µg/mL (≈ 0.403 µM) against Bacillus subtilis and 1.56 µg/mL (≈ 3.14 µM) in experiment [1].
